# Active and inactive are the calls of the source. No cut-off for these calls is given here.
# What was measured:
# [1] = Activity at synthetic biotin-RNA pseudoknot assessed as increase in -1 ribosomal frameshifting efficiency at 250 uM by dual luciferase assay
# Procedure, shortened: (§1)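 Biotin-pseudoknot template ligated into dual luciferase vector (XhoI/SpeI). Coupled transcription/translation in rabbit reticulocyte lysate with compounds at 250 μM in DMSO; DMSO control. Frameshift efficiency from SDS–PAGE band quantification (100 vs 40 kDa, PhosphorImager) or dual luciferase firefly/Renilla ratio, 10 s reads; fold change = efficiency with compound / without; triplicate runs.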
# [2] = Activity at synthetic biotin-RNA pseudoknot assessed as increase in -1 ribosomal frameshifting efficiency at 250 uM by rabbit reticulocyte based transcription/translation-coupled assay; procedure, shortened: as §1
# [3] = Activity at synthetic biotin-RNA pseudoknot assessed as increase in -1 ribosomal frameshifting efficiency by rabbit reticulocyte based transcription/translation-coupled assay
# Procedure, shortened: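 Concentration series 25 nM to 250 μM in rabbit reticulocyte TNT-coupled assay with biotin-pseudoknot template; biotin at 250 μM as comparator. Frameshifting % from SDS–PAGE autoradiogram, frameshift (100 kDa) vs non-frameshift (40 kDa) protein.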
# HEK293 = test: Activity at synthetic biotin-RNA pseudoknot assessed as increase in -1 ribosomal frameshifting efficiency in human HEK293 cells at 250 uM by transcription/translation-coupled assay; assay type: cell-based
# Procedure, shortened: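 HEK 293 in DMEM, 10% FBS, 1% pen-strep, seeded to 40% confluence, transfected with biotin-pseudoknot dual luciferase construct (50 ng DNA, JetPEI) for 18 h, then compound in DMSO added for a further 18 h. Passive lysis 30 min at room temperature, protein normalised by Bradford (50 μg), firefly/Renilla luciferase ratio read.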
# [4] = tested on: Pea enation mosaic virus-1; test: Activity at PEMV RNA pseudoknot assessed as increase in -1 ribosomal frameshifting efficiency at 250 uM by dual luciferase based transcription/translation-coupled assay
# Procedure, shortened: (§2)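 Template carries PEMV pseudoknot in place of biotin-pseudoknot in dual luciferase vector. In vitro TNT-coupled transcription/translation in rabbit reticulocyte lysate, compounds in DMSO (DMSO control). Read-out by SDS–PAGE autoradiography, frameshift (100 kDa) vs non-frameshift (40 kDa) products quantified by PhosphorImager, or by dual luciferase (firefly then Renilla, 10 s each, ratio); luciferase values mean of triplicates.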
# [5] = tested on: Pea enation mosaic virus-1; test: Activity at PEMV RNA pseudoknot assessed as increase in -1 ribosomal frameshifting efficiency at 250 uM by SDS-PAGE based transcription/translation-coupled assay; procedure, shortened: as §2
Compound,Activity [1],also measured
COC(=O)c1cc(NC(=O)NCCSCc2ccccc2)cc(C(=O)OC)c1,Active,–
CCOC(=O)C(CSCc1ccccc1)NC(=O)Nc1ccc(SC)cc1 (stereo unspecified),Active,–
CCOC(=O)N1CCN(C(=O)Nc2ccccc2SC)CC1,Active,–
CCOC(=O)c1cccc(NC(=O)N2CCCN2C(=O)c2cccnc2SCCCC#N)c1,Active,–
CSc1ccccc1NC(=O)NCC(=O)OCc1ccccc1,Active,–
COC(=O)C(CCCCNC(=O)Nc1cc(F)ccc1F)NS(=O)(=O)c1ccc(C)cc1 (stereo unspecified),18.1%,Activity [2]: 13.7%; Activity [3]: Dose-dependent effect; Activity (HEK293): 8.05%; Activity [4]: inactive; Activity [5]: 7.6%

# Source: ChEMBL document CHEMBL1144703, “Identification of novel ligands for the RNA pseudoknot that regulate -1 ribosomal frameshifting” (Bioorg Med Chem, 2008)
